From ChEMBL document CHEMBL6153131, “Rational Design and Optimization of a Potent IDO1 Proteolysis Targeting Chimera (PROTAC)” (J Med Chem, 2025)
Activity calls are given as the source filed them. No cut-off for these calls is given here.

Legend:
[1] = target: T1, Protein cereblon/Indoleamine 2,3-dioxygenase 1 (Homo sapiens, UniProt P14902+Q96SW2); experiment: PROTAC activity at CRBN/IDO1 in human U87 cells assessed as induction of IDO1 degradation by measuring remaining activity at 10 uM pretreated with IFN-gamma for 24 hrs followed by compound addition and measured after 24 hrs by Western blotting analysis (reference value: 100%); assay type: cell-based
In short: (§1)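 U87 cells given an extended dose range of PROTAC for 24 h, then Western blot for IDO1. IFNγ-induced IDO1 levels normalised to untreated samples. n = 3 independent experiments; mean ± SEM.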

[2] = target: T1, Protein cereblon/Indoleamine 2,3-dioxygenase 1; experiment: PROTAC activity at CRBN/IDO1 in human U87 cells assessed as induction of IDO1 degradation by measuring remaining activity at 100 nM pretreated with IFN-gamma for 24 hrs followed by compound addition and measured after 24 hrs by Western blotting analysis (reference value: 100%); assay type: cell-based
[3] = target: T1, Protein cereblon/Indoleamine 2,3-dioxygenase 1; experiment: Binding affinity to CRBN/6His-tagged recombinant IDO1 (unknown origin) assessed as ternary complex formation by measuring half life by Biolayer Interferometry assay; assay type: protein assay
[4] = target: T1, Protein cereblon/Indoleamine 2,3-dioxygenase 1; experiment: PROTAC activity at CRBN/IDO1 in human GBM43 cell assessed as induction of IDO1 degradation at 10 uM pretreated with IFN-gamma for 24 hrs followed by compound addition and measured after 24 hrs by Western blotting analysis (reference value: 100%); assay type: cell-based
In short: (§2)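 GBM43 patient-derived cells given an extended dose range of PROTAC for 24 h. Protein analysed by Western blot for IDO1, and IFNγ-induced IDO1 normalised to untreated samples. n = 3 independent experiments; data as mean ± SEM.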

[5] = target: T1, Protein cereblon/Indoleamine 2,3-dioxygenase 1; experiment: PROTAC activity at CRBN/IDO1 in human U87 cells assessed as induction of IDO1 degradation at 100 nM at 0.5 uM pretreated with IFN-gamma for 24 hrs followed by compound addition and measured after 24 hrs in presence of MLN4924 by Western blotting analysis; assay type: cell-based
[6] = target: T1, Protein cereblon/Indoleamine 2,3-dioxygenase 1; experiment: PROTAC activity at CRBN/IDO1 in human GBM43 cell assessed as induction of IDO1 degradation at 3 uM pretreated with IFN-gamma for 24 hrs followed by compound addition and measured after 24 hrs by Western blotting analysis (reference value: 100%); assay type: cell-based; in short: as §2
[7] = target: T1, Protein cereblon/Indoleamine 2,3-dioxygenase 1; experiment: PROTAC activity at CRBN/IDO1 in human U87 cells assessed as induction of IDO1 degradation by measuring remaining activity at 0.003 uM incubated for 24 hrs by Western blotting analysis (reference value: 100%); assay type: cell-based
[8] = target: T1, Protein cereblon/Indoleamine 2,3-dioxygenase 1; experiment: PROTAC activity at CRBN/IDO1 in human U87 cells assessed as induction of IDO1 degradation at 100 nM pretreated with IFN-gamma for 24 hrs followed by compound addition and measured after 24 hrs in presence of NU223618 by Western blotting analysis; assay type: cell-based
[9] = target: T1, Protein cereblon/Indoleamine 2,3-dioxygenase 1; experiment: PROTAC activity at CRBN/IDO1 in human U87 cells assessed as induction of IDO1 degradation at 100 nM at 1 uM pretreated with IFN-gamma for 24 hrs followed by compound addition and measured after 24 hrs in presence of MG132 by Western blotting analysis; assay type: cell-based
[10] = target: T1, Protein cereblon/Indoleamine 2,3-dioxygenase 1; experiment: PROTAC activity at CRBN/IDO1 in human U87 cells assessed as induction of IDO1 degradation by measuring remaining activity at 0.001 uM pretreated with IFN-gamma for 24 hrs followed by compound addition and measured after 24 hrs by Western blotting analysis (reference value: 100%); assay type: cell-based; in short: as §1
[11] = target: T1, Protein cereblon/Indoleamine 2,3-dioxygenase 1; experiment: PROTAC activity at CRBN/IDO1 in human U87 cells assessed as induction of IDO1 degradation by measuring remaining activity at 0.3 uM pretreated with IFN-gamma for 24 hrs followed by compound addition and measured after 24 hrs by Western blotting analysis (reference value: 100%); assay type: cell-based; in short: as §1
SK-OV-3 = experiment: Inhibition of kynurenine production in human SK-OV-3 cells pretreated with IFN-gamma for 24 hrs followed by compound addition and measured after 24 hrs by Ehrlich's reagent based analysis; assay type: functional, cell-based; settings: dose 50-100 nM

T1 sequence (P14902 whole entry, looked up): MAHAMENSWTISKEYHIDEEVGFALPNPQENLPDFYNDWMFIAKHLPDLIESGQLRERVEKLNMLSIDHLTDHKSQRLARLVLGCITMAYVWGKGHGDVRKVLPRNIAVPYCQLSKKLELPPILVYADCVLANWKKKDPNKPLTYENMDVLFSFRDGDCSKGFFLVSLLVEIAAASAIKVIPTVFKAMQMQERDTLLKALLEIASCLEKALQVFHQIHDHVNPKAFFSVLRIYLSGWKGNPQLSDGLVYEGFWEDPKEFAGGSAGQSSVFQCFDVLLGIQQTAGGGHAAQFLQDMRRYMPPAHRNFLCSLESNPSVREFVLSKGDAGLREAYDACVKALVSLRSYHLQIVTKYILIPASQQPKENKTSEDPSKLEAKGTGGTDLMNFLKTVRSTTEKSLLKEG
T1 sequence (Q96SW2 whole entry, looked up): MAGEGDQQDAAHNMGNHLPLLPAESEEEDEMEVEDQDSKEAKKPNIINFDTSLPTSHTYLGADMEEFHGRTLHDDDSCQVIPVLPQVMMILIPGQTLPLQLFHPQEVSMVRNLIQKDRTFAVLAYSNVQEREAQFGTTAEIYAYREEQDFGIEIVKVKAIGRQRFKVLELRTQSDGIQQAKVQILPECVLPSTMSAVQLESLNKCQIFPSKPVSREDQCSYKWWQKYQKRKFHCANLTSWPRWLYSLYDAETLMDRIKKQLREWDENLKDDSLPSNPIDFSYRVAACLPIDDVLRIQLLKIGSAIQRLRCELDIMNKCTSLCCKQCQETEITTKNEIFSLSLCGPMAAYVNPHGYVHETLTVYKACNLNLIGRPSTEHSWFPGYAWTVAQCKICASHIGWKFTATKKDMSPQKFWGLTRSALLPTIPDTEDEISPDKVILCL

## C[C@@H](C(=O)Nc1cccc(OC2CCN(C(=O)CN3CCC(N4CCN(c5ccc6c(c5)C(=O)N(C5CCC(=O)NC5=O)C6=O)CC4)CC3)CC2)c1)[C@H]1CC[C@@H](c2ccnc3ccc(F)cc32)CC1 (some centres not stated)
[1]
  Activity: 69%
[2]
  Activity: 24%
[3]
  T1/2: 17.3 min
[4]
  Activity: 87%
[5]
  Activity: inactive
[6]
  Activity: 77%
[7]
  Activity: 71%
[8]
  Activity: inactive
[9]
  Activity: inactive
[10]
  Activity: 83%
[11]
  Activity: 20%
SK-OV-3
  inhibition: Dose-dependent-effect
